Measurements from article PMC2659725 (Archives of biochemistry and biophysics, 2009).
“Also recorded” adds a separate entry of the source. Read-outs that look alike come from different tables or passages of the source. One block for each molecule: values may come before it.

What was measured:
tubulin [1] = biological target: tubulin (Bos taurus, UniProt P81947+Q6B856); assay type: biochemical, bovine; conditions: for Effect on paclitaxel-induced tubulin assembly: 30 μM tubulin, 30 μM paclitaxel
tubulin (Bos taurus, UniProt P81947+Q6B856), sequence (P81947 whole entry): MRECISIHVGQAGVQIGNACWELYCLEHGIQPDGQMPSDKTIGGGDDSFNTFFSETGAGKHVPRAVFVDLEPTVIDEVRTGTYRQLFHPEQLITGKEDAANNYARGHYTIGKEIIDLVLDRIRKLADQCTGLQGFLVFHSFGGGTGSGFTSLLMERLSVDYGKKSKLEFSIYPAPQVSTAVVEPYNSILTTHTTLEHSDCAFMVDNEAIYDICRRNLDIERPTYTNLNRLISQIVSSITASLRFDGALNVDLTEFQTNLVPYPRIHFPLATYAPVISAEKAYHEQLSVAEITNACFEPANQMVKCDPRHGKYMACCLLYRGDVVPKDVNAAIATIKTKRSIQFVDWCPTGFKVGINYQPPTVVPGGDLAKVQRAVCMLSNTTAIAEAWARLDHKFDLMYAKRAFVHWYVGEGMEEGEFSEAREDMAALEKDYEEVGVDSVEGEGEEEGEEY
tubulin (Bos taurus, UniProt P81947+Q6B856), sequence (Q6B856 whole entry): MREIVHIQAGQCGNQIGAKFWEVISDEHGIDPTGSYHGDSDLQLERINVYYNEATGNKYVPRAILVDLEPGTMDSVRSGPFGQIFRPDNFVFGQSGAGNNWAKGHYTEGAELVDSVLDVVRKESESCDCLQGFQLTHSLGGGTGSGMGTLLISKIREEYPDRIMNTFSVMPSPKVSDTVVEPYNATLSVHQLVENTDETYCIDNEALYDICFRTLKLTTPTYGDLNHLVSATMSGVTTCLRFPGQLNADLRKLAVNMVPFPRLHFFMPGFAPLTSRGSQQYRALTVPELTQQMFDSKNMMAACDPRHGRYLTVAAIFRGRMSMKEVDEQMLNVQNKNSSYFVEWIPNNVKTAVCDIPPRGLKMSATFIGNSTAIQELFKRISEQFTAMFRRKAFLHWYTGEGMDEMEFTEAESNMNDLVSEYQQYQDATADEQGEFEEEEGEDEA

[2] = tested on: subtilisin-treated tubulin; assay: Paclitaxel-induced assembly of subtilisin-treated tubulin; assay type: biochemical, bovine; conditions: same tubulin concentration (10 μM)
tubulin E-site = conditions: read-out: Kd for GDP binding to the E-site; cited from earlier work
[3] = tested on: taxoid site of microtubules; assay: Displacement of a fluorescent taxoid analog from microtubules; assay type: binding; conditions: fluorescence anisotropy; personal communication, Dr. Fernando Díaz
microtubules = microtubules (Bos taurus, UniProt P81947+Q6B856); assay: Lengths of paclitaxel-induced microtubules by electron microscopy; assay type: biochemical, bovine; conditions: for Mean microtubule length ± SD, Average / Mean microtubule length ± SD, Experiment I / Mean microtubule length ± SD, Experiment II: paclitaxel-induced microtubules
microtubules, sequence (P81947 whole entry): as the sequence (P81947 whole entry) above
microtubules, sequence (Q6B856 whole entry): as the sequence (Q6B856 whole entry) above
Outline: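 Paclitaxel-induced polymers were formed with GDP at the stated levels and monitored turbidimetrically. Samples were placed on carbon-coated formvar copper grids and stained with 1% uranyl acetate. Lengths were measured from EM negatives.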

tubulin with MAPs = tubulin with MAPs (Bos taurus, UniProt P81947+Q6B856); assay: Paclitaxel-induced tubulin assembly with heat-treated MAPs; assay type: biochemical, bovine
tubulin with MAPs, sequence (P81947 whole entry): as the sequence (P81947 whole entry) above
tubulin with MAPs, sequence (Q6B856 whole entry): as the sequence (Q6B856 whole entry) above

tubulin [4] = conditions: paclitaxel, 37 °C, cited from earlier work
tubulin [5] = assay: Critical concentration of tubulin for paclitaxel-induced assembly; assay type: biochemical, bovine; conditions: 10 μM paclitaxel
Outline: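 Bovine brain tubulin, MAP-free, carrying E-site GDP and N-site GTP, with no exogenous GTP or Mg2+. Assay buffer 0.1 M Mes (pH 6.9) with 10 μM paclitaxel, plus heat-treated MAPs or MAPs with GTP where indicated. Components mixed at 0 °C, held 2 min, jumped to 30 °C and followed about 30 min. Turbidity read at 350 nm.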

Effect on paclitaxel-induced tubulin assembly (tubulin [1]; no exogenous GTP): had any inhibitory effect, nor did
SMILES: Nc1ncnc2c1ncn2[C@@H]1O[C@H](COP(=O)(O)OP(=O)(O)O)[C@@H](O)[C@H]1O [ADP]

SMILES: Nc1ncnc2c1ncn2[C@@H]1O[C@H](COP(=O)(O)OP(=O)(O)OP(=O)(O)O)[C@@H](O)[C@H]1O [ATP]
Effect on paclitaxel-induced tubulin assembly (tubulin [1]; no exogenous GTP): weak inhibitory effect; also recorded: extensive inhibition; also recorded: inhibited

Effect on paclitaxel-induced tubulin assembly (tubulin [1]; no exogenous GTP): had any inhibitory effect, nor did
SMILES: Nc1ccn([C@@H]2O[C@H](COP(=O)(O)OP(=O)(O)O)[C@@H](O)[C@H]2O)c(=O)n1 [CDP]

Effect on paclitaxel-induced tubulin assembly (tubulin [1]; no exogenous GTP): Still weaker effects
SMILES: Nc1ccn([C@@H]2O[C@H](COP(=O)(O)OP(=O)(O)OP(=O)(O)O)[C@@H](O)[C@H]2O)c(=O)n1 [CTP]

IC50 with subtilisin-treated tubulin lower than value obtained with MAPs [2]: about 40% | Mean microtubule length ± SD, Average (microtubules; 5 μM GDP): 2.8 ± 2.1 μm | Mean microtubule length ± SD, Experiment I (microtubules; 5 μM GDP): 3.7 ± 2.2 μm | Mean microtubule length ± SD, Experiment II (microtubules; 5 μM GDP): 2.1 ± 1.5 μm | Mean microtubule length ± SD, Average (microtubules; 10 μM GDP): 2.8 ± 2.1 μm | Mean microtubule length ± SD, Experiment I (microtubules; 10 μM GDP): 3.5 ± 2.3 μm | Mean microtubule length ± SD, Experiment II (microtubules; 10 μM GDP): 2.2 ± 1.6 μm | Mean microtubule length ± SD, Average (microtubules; 50 μM GDP): 2.7 ± 2.4 μm | Mean microtubule length ± SD, Experiment I (microtubules; 50 μM GDP): 4.5 ± 3.2 μm | Mean microtubule length ± SD, Experiment II (microtubules; 50 μM GDP): 2.0 ± 1.5 μm | Change in average microtubule length (microtubules; whatever the GDP concentration (5-50 μM)): essentially no change | Effect on paclitaxel-induced tubulin assembly (tubulin [1]; 5 μM GDP): significant inhibitory effect | Effect on paclitaxel-induced tubulin assembly (tubulin [1]; 100 μM GDP): almost totally eliminated | Increase of the IC50 when 2 mM MgCl2 was added (tubulin [1]; 57 vs 15 μM): ~4 fold
SMILES: Nc1nc2c(ncn2[C@@H]2O[C@H](COP(=O)(O)OP(=O)(O)O)[C@@H](O)[C@H]2O)c(=O)[nH]1 [GDP]
Kd (tubulin E-site): 0.02 to 0.06 µM | Displacement of fluorescent taxoid analog from microtubules [3]: unable to displace the fluorescent taxoid

Effect on paclitaxel-induced tubulin assembly (tubulin [1]; no exogenous GTP): enhancing assembly
SMILES: Nc1nc2c(ncn2[C@@H]2O[C@H](COP(=O)(O)OP(=O)(O)OP(=O)(O)O)[C@@H](O)[C@H]2O)c(=O)[nH]1 [GTP]

Effect on paclitaxel-induced tubulin assembly (tubulin [1]; no exogenous GTP): had any inhibitory effect, nor did
SMILES: O=c1[nH]cnc2c1ncn2[C@@H]1O[C@H](COP(=O)(O)OP(=O)(O)O)[C@@H](O)[C@H]1O [IDP]

Effect on paclitaxel-induced tubulin assembly (tubulin [1]; no exogenous GTP): stimulatory
SMILES: O=c1[nH]cnc2c1ncn2[C@@H]1O[C@H](COP(=O)(O)OP(=O)(O)OP(=O)(O)O)[C@@H](O)[C@H]1O [ITP]

Effect on paclitaxel-induced tubulin assembly (tubulin [1]; no exogenous GTP): had any inhibitory effect, nor did
SMILES: O=c1ccn([C@@H]2O[C@H](COP(=O)(O)OP(=O)(O)O)[C@@H](O)[C@H]2O)c(=O)[nH]1 [UDP]

Effect on paclitaxel-induced tubulin assembly (tubulin [1]; no exogenous GTP): stimulatory
SMILES: O=c1ccn([C@@H]2O[C@H](COP(=O)(O)OP(=O)(O)OP(=O)(O)O)[C@@H](O)[C@H]2O)c(=O)[nH]1 [UTP]

Effect on paclitaxel-induced tubulin assembly (tubulin [1]; no exogenous GTP): stimulatory
SMILES: O=c1[nH]c(=O)c2ncn([C@@H]3O[C@H](COP(=O)(O)OP(=O)(O)OP(=O)(O)O)[C@@H](O)[C@H]3O)c2[nH]1 [XTP]

SMILES: COc1cc2cc(c1Cl)N(C)C(=O)C[C@H](OC(=O)[C@H](C)N(C)C(C)=O)[C@]1(C)O[C@H]1[C@H](C)[C@@H]1C[C@@](O)(NC(=O)O1)[C@H](OC)/C=C/C=C(\C)C2 [maytansine]
IC50 (tubulin with MAPs): < 5 µM | IC50 (tubulin [1]): < 5 µM

Extent of tubulin assembly (tubulin [1]; tubulin and paclitaxel both at 10 μM, no GTP, no MAPs): negligible assembly
SMILES: CC(=O)O[C@H]1C(=O)[C@@]2(C)[C@H]([C@H](OC(=O)c3ccccc3)[C@]3(O)C[C@H](OC(=O)[C@H](O)[C@@H](NC(=O)c4ccccc4)c4ccccc4)C(C)=C1C3(C)C)[C@]1(OC(C)=O)CO[C@@H]1C[C@@H]2O [paclitaxel, Paclitaxel]
Critical concentration of tubulin (tubulin [4]; no GTP, no MAPs, obtained previously): 22 to 28 µM | Critical concentration of tubulin (tubulin [4]; with MAPs, different protein preparations): 2 to 5 µM | Reduction in critical concentration by subtilisin treatment (tubulin [5]; 15 μM to 1.6 μM): ~10 fold | Critical concentration of tubulin (tubulin [5]; 30 °C, MAPs alone added): about 3.5 μM | Critical concentration of tubulin (tubulin [5]; both MAPs and GTP added): less than 1 μM | Critical concentration of subtilisin-treated tubulin (tubulin [5]; subtilisin-treated tubulin): 1.6 µM

SMILES: COc1cc([C@@H]2c3cc4c(cc3[C@H](O)[C@H]3COC(=O)[C@H]23)OCO4)cc(OC)c1OC [podophyllotoxin, Podophyllotoxin]
IC50 (tubulin with MAPs): < 5 µM
